Experimental data as given in ChEMBL document CHEMBL4834429, “Discovery of Nanomolar Melanocortin-3 Receptor (MC3R)-Selective Small Molecule Pyrrolidine Bis-Cyclic Guanidine Agonist Compounds Via a High-Throughput "Unbiased" Screening Campaign” (J Med Chem, 2021).

Columns and labels:
Assay type in all cases: functional, cell-based
Melanocortin receptor 5 = Melanocortin receptor 5 (Mus musculus, UniProt P41149); experiment: Agonist activity at mouse melanocortin receptor 5 expressed in HEK293 cells assessed as stimulation of intracellular cAMP accumulation incubated for 24 hrs by beta-galactosidase reporter gene assay
Chain of Melanocortin receptor 5 (P41149 whole entry): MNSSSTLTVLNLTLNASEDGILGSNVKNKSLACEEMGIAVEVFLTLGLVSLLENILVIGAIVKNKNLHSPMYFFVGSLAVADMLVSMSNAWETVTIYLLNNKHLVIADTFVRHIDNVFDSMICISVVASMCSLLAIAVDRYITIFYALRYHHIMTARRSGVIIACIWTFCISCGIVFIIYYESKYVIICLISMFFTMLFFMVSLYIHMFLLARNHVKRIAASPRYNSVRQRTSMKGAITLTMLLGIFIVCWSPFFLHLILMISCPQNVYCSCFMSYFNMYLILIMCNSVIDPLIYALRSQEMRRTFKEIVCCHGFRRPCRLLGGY

Melanocortin receptor 3 = Melanocortin receptor 3 (Mus musculus, UniProt P33033); experiment: Antagonist activity at mouse melanocortin receptor 3 expressed in HEK293 cells assessed as inhibition of NDP-MSH-induced intracellular cAMP accumulation incubated for 24 hrs by beta-galactosidase reporter gene assay
Chain of Melanocortin receptor 3 (P33033 whole entry): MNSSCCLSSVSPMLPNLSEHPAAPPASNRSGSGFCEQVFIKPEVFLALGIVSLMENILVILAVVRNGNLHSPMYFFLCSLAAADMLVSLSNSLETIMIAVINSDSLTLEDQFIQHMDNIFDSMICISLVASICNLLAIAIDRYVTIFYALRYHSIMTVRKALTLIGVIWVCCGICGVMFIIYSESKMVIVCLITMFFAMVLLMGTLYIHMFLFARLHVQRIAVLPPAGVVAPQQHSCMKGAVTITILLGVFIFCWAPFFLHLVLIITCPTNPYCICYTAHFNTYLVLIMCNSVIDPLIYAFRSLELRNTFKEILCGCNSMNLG

[1] = biological target: Melanocyte-stimulating hormone receptor (Mus musculus, UniProt Q01727); experiment: Antagonist activity at mouse melanocortin receptor 1 expressed in HEK293 cells assessed as inhibition of NDP-MSH-induced intracellular cAMP accumulation incubated for 24 hrs by beta-galactosidase reporter gene assay
Chain of Melanocyte-stimulating hormone receptor (Q01727 whole entry): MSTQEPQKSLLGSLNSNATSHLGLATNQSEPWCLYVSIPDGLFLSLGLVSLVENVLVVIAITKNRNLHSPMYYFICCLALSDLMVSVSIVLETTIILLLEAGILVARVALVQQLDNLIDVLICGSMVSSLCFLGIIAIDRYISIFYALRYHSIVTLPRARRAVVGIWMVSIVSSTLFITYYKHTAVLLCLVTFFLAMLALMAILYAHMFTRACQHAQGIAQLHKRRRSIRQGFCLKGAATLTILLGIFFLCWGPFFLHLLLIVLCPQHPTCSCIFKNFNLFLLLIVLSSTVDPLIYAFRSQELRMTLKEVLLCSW

[2] = biological target: Melanocortin receptor 4 (Mus musculus) (UniProt P56450); experiment: Agonist activity at mouse melanocortin receptor 4 expressed in HEK293 cells assessed as stimulation of intracellular cAMP accumulation at 10 uM incubated for 24 hrs by beta-galactosidase reporter gene assay relative to control; conditions: filed as agonist
Chain of Melanocortin receptor 4 (Mus musculus) (P56450 whole entry): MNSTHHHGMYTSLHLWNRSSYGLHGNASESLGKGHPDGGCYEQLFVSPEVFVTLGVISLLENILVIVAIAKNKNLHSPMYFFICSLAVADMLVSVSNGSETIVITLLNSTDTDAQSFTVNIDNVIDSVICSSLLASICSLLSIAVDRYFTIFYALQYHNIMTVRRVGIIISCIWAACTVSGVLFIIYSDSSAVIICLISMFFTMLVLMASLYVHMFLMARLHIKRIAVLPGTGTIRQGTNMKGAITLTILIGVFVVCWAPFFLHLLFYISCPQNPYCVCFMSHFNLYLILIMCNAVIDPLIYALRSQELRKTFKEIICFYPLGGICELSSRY
How it was run: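 After lysis, ONPG hydrolysis was read at 405 nm and normalized to Bradford protein and maximal NDP-MSH response. Duplicates, ≥3 independent experiments; 100 μM dropped from fits where toxic.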

In the case of `CCC[C@@H]1CN([C@H](Cc2ccccc2)CN2CCC[C@H]2CN2C(=N)NC[C@H]2CC(C)C)C(=N)N1CCCC(C)C`, the EC50 (Melanocortin receptor 5) is reported as 2.18 µM, the EC50 (Melanocortin receptor 3) is reported as > 100 µM and the EC50 [1] is reported as > 100 µM. The Emax [2] was 51%.
